Reference: ChEMBL document CHEMBL4118104, “Design, Synthesis, and Evaluation of Orally Bioavailable Quinoline-Indole Derivatives as Innovative Multitarget-Directed Ligands: Promotion of Cell Proliferation in the Adult Murine Hippocampus for the Treatment of Alzheimer's Disease” (J Med Chem, 2018)

What was measured:
Mus musculus [1] = experiment: Cognition enhancement activity in double APP/PS1 transgenic Alzheimer's disease mouse model assessed as swimming path length in correct quadrant at 30 mg/kg/day, po for 80 days by Morris water maze test (reference value: 295.3 +/- 46.9 cm); type: functional
Procedure, shortened: (§1)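 APP/PS1 mice, six months old, gavaged 30 mg/kg/day in 0.5% CMC-Na for 80 days. Probe trial was a single 90 s free swim with the platform absent; effective region is twice the platform diameter. n = 10, mean ± SD, two-way ANOVA.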

Mus musculus [2] = experiment: Toxicity in C57BL/6 mouse assessed as macroscopic abnormalities of kidney at 677 to 2000 mg/kg, ig after 14 consecutive days; type: organism-based; conditions: in vivo, po
Mus musculus [3] = experiment: Toxicity in C57BL/6 mouse assessed as macroscopic abnormalities of lung at 677 to 2000 mg/kg, ig after 14 consecutive days; type: organism-based; conditions: in vivo, po, 336 h
Mus musculus [4] = experiment: Toxicity in C57BL/6 mouse assessed as mortality at 677 to 2000 mg/kg, ig measured continuously during first 4 hrs, intermittently for following 24 hrs and occasionally thereafter for 14 consecutive days; type: organism-based; conditions: in vivo, po
Procedure, shortened: (§2)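 Adult C57BL/6 mice, 12 weeks old, given single intragastric doses of 0, 677, 1333 or 2000 mg/kg (n = 6 per dose, 3 male and 3 female). Abnormal behaviour and deaths observed continuously for the first 4 h, intermittently over the next 24 h, then occasionally for 14 days to catch delayed effects.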

Mus musculus [5] = experiment: Induction of cell proliferation in C57BL/6 mouse hippocampal neurons in CA2 region assessed as BrdU-incorporation at 30 mg/kg, po administered via gavage for 7 days by immunohistochemical analysis (reference value: 2.4%); type: functional
Procedure, shortened: (§3)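 C57BL/6 mice, 12 weeks old, n = 6, individually housed beforehand without wheels. Compound gavaged 30 mg/kg/day for 7 days with daily IP BrdU 50 mg/kg; BrdU+ cells counted by immunohistochemistry per hippocampal volume; two-way ANOVA.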

Mus musculus [6] = experiment: Toxicity in double APP/PS1 transgenic Alzheimer's disease mouse model assessed as carcinogenicity in liver at 30 mg/kg/day, po for 80 days; type: organism-based; conditions: in vivo, 1920 h
Procedure, shortened: (§4)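 APP/PS1 double-transgenic mice, six months old, dosed by intragastric infusion at 30 mg/kg/day in 0.5% CMC-Na for 80 consecutive days (n = 10). Vehicle mice and wild-type C57BL/6 mice received blank 0.5% CMC-Na. Body weight tracked daily; diarrhoea, emesis-like behaviour and mortality monitored. At sacrifice, brain, subcutaneous layer, stomach, intestines, heart, lung, liver, spleen, kidneys and other organs examined for expansion or carcinogenicity.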

Mus musculus [7] = experiment: Toxicity in double APP/PS1 transgenic Alzheimer's disease mouse model assessed as emesis-like behavior at 30 mg/kg/day, po for 80 days; type: organism-based; conditions: in vivo, 1920 h; procedure, shortened: as §4
[8] = Half life in Sprague-Dawley rat liver microsomes at 100 uM up to 180 mins by HPLC-UV analysis; conditions: liver microsomes
Mus musculus [9] = experiment: Toxicity in double APP/PS1 transgenic Alzheimer's disease mouse model assessed as swimming speed at 30 mg/kg/day, po for 80 days by Morris water maze test (reference value: 17.8 +/- 2.5 cm/sec); type: organism-based; conditions: in vivo, 1920 h
Mus musculus [10] = experiment: Toxicity in C57BL/6 mouse assessed as effect on body weight at 677 to 2000 mg/kg, ig measured continuously during first 4 hrs, intermittently for following 24 hrs and occasionally thereafter for 14 consecutive days; type: organism-based; conditions: in vivo, po
Mus musculus [11] = experiment: Cognition enhancement activity in double APP/PS1 transgenic Alzheimer's disease mouse model assessed as swimming path length in effective region at 30 mg/kg/day, po for 80 days by Morris water maze test (reference value: 44.2 +/- 4.9 cm); type: functional; procedure, shortened: as §1
Mus musculus [12] = experiment: Toxicity in double APP/PS1 transgenic Alzheimer's disease mouse model assessed as carcinogenicity in lung at 30 mg/kg/day, po for 80 days; type: organism-based; conditions: in vivo, 1920 h; procedure, shortened: as §4
Mus musculus [13] = experiment: Toxicity in C57BL/6 mouse assessed as macroscopic abnormalities of heart at 677 to 2000 mg/kg, ig after 14 consecutive days; type: organism-based; conditions: in vivo, po
Mus musculus [14] = experiment: Toxicity in double APP/PS1 transgenic Alzheimer's disease mouse model assessed as carcinogenicity in intestine at 30 mg/kg/day, po for 80 days; type: organism-based; conditions: in vivo, 1920 h; procedure, shortened: as §4
Mus musculus [15] = experiment: Induction of cell proliferation in C57BL/6 mouse hippocampal neurons in CA3 region assessed as BrdU-incorporation at 30 mg/kg, po administered via gavage for 7 days by immunohistochemical analysis (reference value: 1.5%); type: functional; procedure, shortened: as §3
Mus musculus [16] = experiment: Induction of cell proliferation in C57BL/6 mouse hippocampal neurons in CA2 region assessed as BrdU-incorporation at 0.5 uL/hr, icv for 7 days by immunohistochemical analysis (reference value: 2.4%); type: functional
Mus musculus [17] = experiment: Induction of cell proliferation in C57BL/6 mouse hippocampal neurons in CA3 region assessed as BrdU-incorporation at 0.5 uL/hr, icv for 7 days by immunohistochemical analysis (reference value: 1.4%); type: functional
Mus musculus [18] = experiment: Induction of cell proliferation in C57BL/6 mouse hippocampal neurons in DG region assessed as BrdU-incorporation at 0.5 uL/hr, icv for 7 days by immunohistochemical analysis (reference value: 7.8%); type: functional
Mus musculus [19] = experiment: Toxicity in double APP/PS1 transgenic Alzheimer's disease mouse model assessed as effect on body weight at 30 mg/kg/day, po for 80 days; type: organism-based; conditions: in vivo, 1920 h; procedure, shortened: as §4
Mus musculus [20] = experiment: Toxicity in double APP/PS1 transgenic Alzheimer's disease mouse model assessed as increase in mortality at 30 mg/kg/day, po for 80 days; type: organism-based; conditions: in vivo, 1920 h; procedure, shortened: as §4
Mus musculus [21] = experiment: Toxicity in double APP/PS1 transgenic Alzheimer's disease mouse model assessed as carcinogenicity in subcutaneous layer at 30 mg/kg/day, po for 80 days; type: organism-based; conditions: in vivo, 1920 h; procedure, shortened: as §4
Mus musculus [22] = experiment: Induction of cell proliferation in C57BL/6 mouse hippocampal neurons in DG region assessed as BrdU-incorporation at 30 mg/kg, po administered via gavage for 7 days by immunohistochemical analysis (reference value: 2.2%); type: functional; procedure, shortened: as §3
Mus musculus [23] = experiment: Toxicity in C57BL/6 mouse assessed as abnormal behavior at 677 to 2000 mg/kg, ig measured continuously during first 4 hrs, intermittently for following 24 hrs and occasionally thereafter for 14 consecutive days; type: organism-based; conditions: in vivo, po; procedure, shortened: as §2
Mus musculus [24] = experiment: Toxicity in C57BL/6 mouse assessed as macroscopic abnormalities of intestine at 677 to 2000 mg/kg, ig after 14 consecutive days; type: organism-based; conditions: in vivo, po
Mus musculus [25] = experiment: Toxicity in double APP/PS1 transgenic Alzheimer's disease mouse model assessed as carcinogenicity in stomach at 30 mg/kg/day, po for 80 days; type: organism-based; conditions: in vivo, 1920 h; procedure, shortened: as §4
Mus musculus [26] = experiment: Cognition enhancement activity in double APP/PS1 transgenic Alzheimer's disease mouse model assessed as time spent in virtual platform at 30 mg/kg/day, po for 80 days by Morris water maze test (reference value: 1.9 +/- 0.2 sec); type: functional; procedure, shortened: as §1
Mus musculus [27] = experiment: Cognition enhancement activity in double APP/PS1 transgenic Alzheimer's disease mouse model assessed as time spent in effective region at 30 mg/kg/day, po for 80 days by Morris water maze test (reference value: 9.0 +/- 3.8 sec); type: functional; procedure, shortened: as §1
Mus musculus [28] = experiment: Cognition enhancement activity in double APP/PS1 transgenic Alzheimer's disease mouse model assessed as swimming path length in virtual platform at 30 mg/kg/day, po for 80 days by Morris water maze test (reference value: 9.1 +/- 2.8 cm); type: functional; procedure, shortened: as §1

Cl.Oc1ccc2[nH]c(-c3ccc4c(Cl)cc(Cl)c(O)c4n3)cc2c1
Activity (Mus musculus [1]): 533.3 cm | Activity (Mus musculus [2]): Non-Toxic | Activity (Mus musculus [3]): Non-Toxic | Activity (Mus musculus [4]): Non-Toxic | Activity (Mus musculus [5]): 24.3% | Activity (Mus musculus [6]): Non-Toxic | Activity (Mus musculus [7]): Non-Toxic | half-life at 3 h, 100 µM [8]: 1.95 h | Activity (Mus musculus [9]): 18.9 cm/s | Activity (Mus musculus [10]): Non-Toxic | Activity (Mus musculus [11]): 71.3 cm | Activity (Mus musculus [12]): Non-Toxic | Activity (Mus musculus [13]): Non-Toxic | Activity (Mus musculus [14]): Non-Toxic | Activity (Mus musculus [15]): 23.9% | Activity (Mus musculus [16]): 39.6% | Activity (Mus musculus [17]): 36.5% | Activity (Mus musculus [18]): 41.3% | Activity (Mus musculus [19]): Non-Toxic | Activity (Mus musculus [20]): Non-Toxic | Activity (Mus musculus [21]): Non-Toxic | Activity (Mus musculus [22]): 30.6% | Activity (Mus musculus [23]): Non-Toxic | Activity (Mus musculus [24]): Non-Toxic | Activity (Mus musculus [25]): Non-Toxic | Time (Mus musculus [26]): 3.2 s | Time (Mus musculus [27]): 18 s | Activity (Mus musculus [28]): 22.1 cm

Cl.Oc1c(Cl)cc(Cl)c2ccc(-c3cc4cc5c(cc4[nH]3)OCO5)nc12
Activity (Mus musculus [1]): 473.5 cm | Activity (Mus musculus [2]): Non-Toxic | Activity (Mus musculus [3]): Non-Toxic | Activity (Mus musculus [4]): Non-Toxic | Activity (Mus musculus [5]): 16.3% | Activity (Mus musculus [6]): Non-Toxic | Activity (Mus musculus [7]): Non-Toxic | half-life at 3 h, 100 µM [8]: 6.49 h | Activity (Mus musculus [9]): 19 cm/s | Activity (Mus musculus [10]): Non-Toxic | Activity (Mus musculus [11]): 65.5 cm | Activity (Mus musculus [12]): Non-Toxic | Activity (Mus musculus [13]): Non-Toxic | Activity (Mus musculus [14]): Non-Toxic | Activity (Mus musculus [15]): 17.1% | Activity (Mus musculus [16]): 38% | Activity (Mus musculus [17]): 37.6% | Activity (Mus musculus [18]): 31.2% | Activity (Mus musculus [19]): Non-Toxic | Activity (Mus musculus [20]): Non-Toxic | Activity (Mus musculus [21]): Non-Toxic | Activity (Mus musculus [22]): 17% | Activity (Mus musculus [23]): Non-Toxic | Activity (Mus musculus [24]): Non-Toxic | Activity (Mus musculus [25]): Non-Toxic | Time (Mus musculus [26]): 2.6 s | Time (Mus musculus [27]): 16.7 s | Activity (Mus musculus [28]): 15 cm
